The nature of test [1]: Her2 expression decrease, cell viability multiplex – SKBR3 breast tumor cells, AlphaScreen, ATP viability, primary screen (AID 461;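 active = Her2 level under about 52% in both replicate screens, with viability over 70% of control, limit read from the data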;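 for Her2 level: lower value means less Her2 protein in the cells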;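 for viability: percent of carrier control wells set as 100% viability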). Particulars: SKBR3 Her2 protein level, 18-24 h, measured here: SKBR3 viability, ATP luminescence, at 10 µM. For orientation: Bead proximity is the source of the signal in Alpha formats.
Test [2] concerns the target Receptor tyrosine-protein kinase erbB-2 (Homo sapiens) (UniProt P04626). The description is as above. Particulars: 18-24 h, at 10 µM, stronger effect = lower value.
The nature of test [3]: reduced viability of SK-BR-3 breast cancer cells – cell-based, 24 h, human, pilot screen (AID 572;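 active = viability at or below 10% of carrier control in both of two separate runs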;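 note: compound exposure lasted between 18 and 24 h rather than exactly 24 h; 100% = carrier-treated control wells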). The note with it: SK-BR-3 viability, CellTiter-Glo luminescence, at 10 µM, stronger effect = lower value. In general terms: ATP-based viability assays read luminescence as a measure of living cells.
A short description of test [4]: HUVEC growth inhibition – cell-based, human, primary screen (AID 575;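 active = viability at or below 30% in both replicate assays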;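 note: 100% = median of untreated cell wells with 0.1% DMSO on each plate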). Particulars: HUVEC proliferation, CellTiter-Glo luminescence, 72 h; at 10 µM; stronger effect = lower value. Summed up: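 system = HUVEC primary cells | amount = 1250 cells/well | buffer or medium = supplemented EBM, 2% fetal bovine serum | dosing = single-point 10 µM, DMSO 0.1% final | times = 72 h compound incubation | detection = CTG luminescence | read-out = % viability relative to median vehicle-well signal on each plate | control set = vehicle and MePR control wells | format = collagen-coated 384-well format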

Test [5] is described as follows: H69AR cell proliferation blockers – human, duplicate replicates, primary screen (AID 580;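 active = viability at or under a set limit in both replicates, limit being median viability minus 3 SD, cut at about 48% in these data, passing the limit was not always enough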;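 note: 100% = mean luminescence of untreated wells and 0% = no signal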). Particulars: H69AR lung tumor cells viability, ATP luminescence, 72 h; at 10 µM; stronger effect = lower value.
The nature of test [6]: MRP1 drug-resistance reversers in H69AR cells – cell-based, doxorubicin co-treatment, pilot screen (AID 601;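 active = viability loss from added drug above about 55%, and viability with drug at most 40%, in both replicates, limit read from the data, passing the limit was not always enough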). Particulars: CellTiter-Glo, 72 h, at 10 µM; for differential viability (reversal): stronger effect = higher value.
Test [7] can be described thus: yeast transport mutant growth inhibition pilot in 384-well plates, post-Golgi transport modulator project (AID 636; in the data active = inhibition above about 31%). The note with it: absorbance 615 nm, about 18 h, stronger effect = higher value.
The nature of test [8]: growth suppression of yeast trafficking mutant, preliminary HTS, modulators of trafficking downstream of Golgi apparatus project, 1536-format plate, OD 615 nm (AID 637). The note with it: yeast transport mutant growth, absorbance 615 nm, 18 h; stronger effect = higher value.
Where [9] appears, read: H69AR cells + 2 uM doxorubicin, measured here: viability with 2 uM doxorubicin, stronger effect = lower value.
Setting [10] is: H69AR cells, compound alone cytotoxicity.

Calls of active or inactive are those of the source. Cut-off read from the data, not from the text of the source, unless noted: active = inhibition above about 30%; inactive = the rest.

Receptor tyrosine-protein kinase erbB-2 (Homo sapiens), sequence (P04626 whole entry, looked up): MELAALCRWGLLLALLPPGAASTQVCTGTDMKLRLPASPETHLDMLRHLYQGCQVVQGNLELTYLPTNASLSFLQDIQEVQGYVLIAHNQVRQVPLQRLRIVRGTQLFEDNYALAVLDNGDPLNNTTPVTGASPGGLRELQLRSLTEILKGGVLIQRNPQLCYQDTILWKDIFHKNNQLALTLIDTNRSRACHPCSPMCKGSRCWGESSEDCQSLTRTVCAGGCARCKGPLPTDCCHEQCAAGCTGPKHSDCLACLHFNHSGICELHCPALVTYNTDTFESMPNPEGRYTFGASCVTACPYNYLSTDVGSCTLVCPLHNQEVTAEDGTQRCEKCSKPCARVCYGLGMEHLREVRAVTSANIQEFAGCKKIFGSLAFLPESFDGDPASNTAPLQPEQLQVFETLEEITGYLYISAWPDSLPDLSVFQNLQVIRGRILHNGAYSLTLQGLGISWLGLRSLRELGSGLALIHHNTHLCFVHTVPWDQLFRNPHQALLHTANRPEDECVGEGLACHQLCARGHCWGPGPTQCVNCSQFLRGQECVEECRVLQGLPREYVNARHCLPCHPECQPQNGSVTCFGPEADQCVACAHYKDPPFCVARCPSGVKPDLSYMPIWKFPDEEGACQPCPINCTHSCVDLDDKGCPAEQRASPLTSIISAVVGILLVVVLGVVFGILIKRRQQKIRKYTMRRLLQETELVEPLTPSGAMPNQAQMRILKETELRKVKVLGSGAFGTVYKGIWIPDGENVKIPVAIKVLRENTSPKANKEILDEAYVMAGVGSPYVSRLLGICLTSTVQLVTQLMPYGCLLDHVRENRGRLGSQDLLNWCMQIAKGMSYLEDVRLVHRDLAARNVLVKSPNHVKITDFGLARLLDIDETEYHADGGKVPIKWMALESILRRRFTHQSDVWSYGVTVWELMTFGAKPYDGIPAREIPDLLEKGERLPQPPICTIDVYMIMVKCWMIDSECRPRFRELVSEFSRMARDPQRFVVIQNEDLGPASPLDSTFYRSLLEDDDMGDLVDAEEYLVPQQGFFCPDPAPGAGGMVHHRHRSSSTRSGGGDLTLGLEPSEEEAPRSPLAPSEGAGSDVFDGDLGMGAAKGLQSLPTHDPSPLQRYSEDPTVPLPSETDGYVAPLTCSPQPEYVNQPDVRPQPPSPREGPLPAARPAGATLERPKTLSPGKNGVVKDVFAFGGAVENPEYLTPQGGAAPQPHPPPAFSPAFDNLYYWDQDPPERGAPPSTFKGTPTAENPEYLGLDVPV

As usually defined, the viability is a read-out of living cells in per cent, often relative to untreated cells. A word on the inhibition: it is the relative decrease from the control value, in per cent. With `COc1ccc(C2C3=C(CC(C)(C)CC3=O)Oc3ncn4nc(-c5cccnc5)nc4c32)cc1` (stereo not given), the viability was 96% in test [1]; 96% (inactive) in test [3]; 108% (inactive) in test [4]; 105% (inactive) in test [5]; 90.9% in test [6] (setting [9]); 105% in test [6] (setting [10]). In test [2], the Her2 level was 84.5% (inactive). Besides, the differential viability (reversal) in test [6] (H69AR cells + 2 uM doxorubicin) is 14.3% (inactive). The values for the inhibition in test [7] and in test [8] were -9.05% (inactive) and 0% (inactive), respectively.

Consider `Cc1sc(NC(=O)CSc2nc(N)n(CC(=O)c3ccccc3)n2)c(C#N)c1C`, for which the viability is 103% in test [1]; 103% (inactive) in test [3]; 103% (inactive) in test [4]; 90.4% (inactive) in test [5]; 91.2% in test [6] (setting [9]); 90.4% in test [6] (setting [10]). Further, the Her2 level in test [2] is 106% (inactive). For the same compound, the differential viability (reversal) in test [6] (H69AR cells + 2 uM doxorubicin) is -0.79% (inactive). Moreover, the inhibition in test [7] is -3.65% (inactive); in test [8], -6.83% (inactive).

Take `COc1ccccc1CNC(=O)C1CCCN(S(=O)(=O)c2cnc[nH]2)C1` (stereo not given): the viability in test [1] is 94%; in test [3], 94% (inactive); in test [4], 105% (inactive); in test [5], 109% (inactive); in test [6] (setting [9]), 92.3%; in test [6] (setting [10]) it was 109%. Further, the Her2 level in test [2] was 102% (inactive). Besides, the differential viability (reversal) in test [6] (H69AR cells + 2 uM doxorubicin) is 16.7% (inactive). Further, the inhibition is 1.47% (inactive) in test [7] and -0.98% (inactive) in test [8].

For `COc1ccc(CCNS(=O)(=O)c2ccc3oc(C(=O)O)c(C)c3c2)cc1OC`, the viability in test [1] is 109%; in test [3], 109% (inactive); in test [4], 112% (inactive); in test [5], 88.7% (inactive); in test [6] (setting [9]) it was 91.2%; in test [6] (setting [10]), 88.7%. The Her2 level in test [2] is 92% (inactive). In test [6] (H69AR cells + 2 uM doxorubicin), the differential viability (reversal) is -2.46% (inactive). In addition, the inhibition was 0.78% (inactive) in test [7] and 1.15% (inactive) in test [8].

For the compound `O=S(=O)(c1cccc2nsnc12)N1CCN(c2ncccn2)CC1`, the viability was 87% in test [1]; 87% (inactive) in test [3]; 105% (inactive) in test [4]; 86.9% (inactive) in test [5]; 94.9% in test [6] (setting [9]); 86.9% in test [6] (setting [10]). Also, the Her2 level in test [2] is 96% (inactive). Further, the differential viability (reversal) in test [6] (H69AR cells + 2 uM doxorubicin) was -7.98% (inactive). Further, the values for the inhibition in test [7] and in test [8] were -7.16% (inactive) and 3.61% (inactive), respectively.

As to `O=C(COC(=O)C12CC3CC(CC(O)(C3)C1)C2)N1CCN(S(=O)(=O)c2ccc(Cl)cc2)CC1`, the viability was 87.5% in test [1]; 87.5% (inactive) in test [3]; 107% (inactive) in test [4]; 83.6% (inactive) in test [5]; 91.3% in test [6] (setting [9]); 83.6% in test [6] (setting [10]). For the same compound, the Her2 level in test [2] is 85.5% (inactive). The differential viability (reversal) in test [6] (H69AR cells + 2 uM doxorubicin) was -7.7% (inactive). For the same compound, the inhibition is -3.33% (inactive) in test [7] and -4.17% (inactive) in test [8].

For `COCCN(C(=O)Cn1nnc2ccccc21)C(C(=O)NC1CCCC1)c1cc(OC)ccc1OC` (stereo not given), the viability in test [1] is 86%; in test [3], 86% (inactive); in test [4], 101% (inactive); in test [5], 93.9% (inactive); in test [6] (setting [9]) it was 94.1%; in test [6] (setting [10]), 93.9%. Further, the Her2 level in test [2] is 106% (inactive). For the same compound, in test [6] (H69AR cells + 2 uM doxorubicin), the differential viability (reversal) was -0.19% (inactive). In addition, the figures for the inhibition in test [7] and in test [8] were -0.8% (inactive) and -4.92% (inactive), respectively.

Regarding `Cc1cc(C)n(CCc2nc(-c3cccs3)cs2)n1`, the viability in test [1] is 93%; in test [3], 93% (inactive); in test [4] it was 106% (inactive); in test [5], 104% (inactive); in test [6] (setting [9]) it was 79.2%; in test [6] (setting [10]), 104%. Moreover, the Her2 level in test [2] is 88% (inactive). For the same compound, the differential viability (reversal) in test [6] (H69AR cells + 2 uM doxorubicin) was 25.3% (inactive). Further, the inhibition in test [7] was -2.6% (inactive); in test [8], -0.48% (inactive).

As to `Cn1c(=O)oc2cc(S(=O)(=O)NCCC(=O)N3CCc4ccccc4C3)ccc21`, the viability in test [1] was 102%; in test [3], 102% (inactive); in test [4], 96.6% (inactive); in test [5], 99.3% (inactive); in test [6] (setting [9]) it was 91.6%; in test [6] (setting [10]), 99.3%. For the same compound, in test [2], the Her2 level was 87.5% (inactive). Further, in test [6] (H69AR cells + 2 uM doxorubicin), the differential viability (reversal) is 7.68% (inactive). Further, the inhibition in test [7] is -8.36% (inactive); in test [8], 6.19% (inactive).

As to `Cc1nc2nc(SCC(=O)NCc3ccco3)nn2c(C)c1Cc1ccccc1`, the viability in test [1] is 83%; in test [3], 83% (inactive); in test [4], 97.3% (inactive); in test [5], 75.2% (inactive); in test [6] (setting [9]) it was 77.2%; in test [6] (setting [10]), 75.2%. In addition, in test [2], the Her2 level is 108% (inactive). Besides, the differential viability (reversal) in test [6] (H69AR cells + 2 uM doxorubicin) was -2% (inactive). In addition, the inhibition in test [7] was -5.27% (inactive); in test [8], -3% (inactive).

Consider `Cc1ccc(-c2cc(C(=O)N3CCCC3)no2)cc1`, for which the viability in test [1] is 93.5%; in test [3], 93.5% (inactive); in test [4] it was 96% (inactive); in test [5], 95.1% (inactive); in test [6] (setting [9]), 93.1%; in test [6] (setting [10]) it was 95.1%. Further, the Her2 level in test [2] is 106% (inactive). Also, the differential viability (reversal) in test [6] (H69AR cells + 2 uM doxorubicin) is 2% (inactive). In addition, the inhibition in test [7] is -2.11% (inactive); in test [8], -5.16% (inactive).

With `CN(CC(=O)N1CCN(c2ccc(F)cc2)CC1)S(=O)(=O)c1ccc(F)cc1`, the viability is 97% in test [1]; 97% (inactive) in test [3]; 88.4% (inactive) in test [4]; 86.6% (inactive) in test [5]; 94.5% in test [6] (setting [9]); 86.6% in test [6] (setting [10]). Besides, in test [2], the Her2 level is 95.5% (inactive). Further, in test [6] (H69AR cells + 2 uM doxorubicin), the differential viability (reversal) was -7.95% (inactive). Moreover, the inhibition was -6.18% (inactive) in test [7] and 5.25% (inactive) in test [8].

Take `Cc1cc(C)cc(NS(=O)(=O)c2ccc3[nH]cc(C(=O)NCc4ccco4)c(=O)c3c2)c1`: the viability was 97% in test [1]; 97% (inactive) in test [3]; 19% (active) in test [4]; 41.1% (active) in test [5]; 77% in test [6] (setting [9]); 41.1% in test [6] (setting [10]). Further, the Her2 level in test [2] was 87% (inactive). In test [6] (H69AR cells + 2 uM doxorubicin), the differential viability (reversal) is -35.9% (inactive). Moreover, the results for the inhibition in test [7] and in test [8] were -5.39% (inactive) and 1.45% (inactive), respectively.

Take `CCCCc1nccn1CCn1ccnc1CCCC`: the viability is 87% in test [1]; 87% (inactive) in test [3]; 97% (inactive) in test [4]; 85.8% (inactive) in test [5]; 86.7% in test [6] (setting [9]); 85.8% in test [6] (setting [10]). In addition, the Her2 level in test [2] is 85.5% (inactive). For the same compound, the differential viability (reversal) in test [6] (H69AR cells + 2 uM doxorubicin) is -0.88% (inactive). For the same compound, the inhibition was -3.47% (inactive) in test [7] and 1.61% (inactive) in test [8].

Source of the values: PubChem BioAssay.
